Activity, inhibition and IC50 data for three molecules are collected here from ChEMBL document CHEMBL1914300, “Anti-inflammatory amino acid derivatives from the ascidian Herdmania momus” (J Nat Prod, 2011).

The subject of one test is Klebsiella aerogenes. Description: Antibacterial activity against Klebsiella aerogenes at 30 ug/disk by agar diffusion assay. Format: functional, organism-based.
In another test the test system is Enterobacter cloacae. Description: Antibacterial activity against Enterobacter cloacae at 30 ug/disk by agar diffusion assay. It is filed as functional, organism-based.
The subject of the next test is Salmonella typhimurium. Description: Antibacterial activity against Salmonella Typhimurium at 30 ug/disk by agar diffusion assay. Particulars: Salmonella enterica subsp. enterica serovar Typhimurium. Format: functional, organism-based.
In the next test the test system is Escherichia coli. Description: Antibacterial activity against Escherichia coli at 30 ug/disk by agar diffusion assay. Format: functional, organism-based.
For a further test, the system named is Staphylococcus aureus. Description: Antibacterial activity against Staphylococcus aureus at 30 ug/disk by agar diffusion assay. It is filed as functional, organism-based.
The test system of test [1] is RAW264.7. Description: Antiinflammatory activity in mouse RAW264.7 cells assessed as suppression of LPS-stimulated IL6 production at 25 to 50 uM after 24 hrs by ELISA. It is filed as functional, cell-based. The procedure, abridged: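 Cells at 1.5 × 10^5 cells/mL were preincubated 18 h, then given LPS (1 μg/mL) plus samples (50 and 25 μM) for 24 h. Samples were dissolved in EtOH and diluted in DMEM, with final solvent ≤0.1%. IL-6 in the supernatant was measured by mouse ELISA. Mean ± SD of triplicate experiments.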

Test [2] relates to RAW264.7. Description: Antiinflammatory activity in mouse RAW264.7 cells assessed as inhibition of LPS-stimulated IL6 mRNA expression at 12.5 to 50 uM by RT-PCR. It is filed as functional, cell-based.
Test [3] has as its system RAW264.7. Description: Inhibition of NO production in LPS-stimulated mouse RAW264.7 cells assessed as nitrite accumulation after 10 mins by Griess reaction method. Format: functional, cell-based. Particulars: RAW264.7, 10 min. The procedure, abridged:
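Cells were stimulated 24 h with LPS (1 μg/mL) alone or with samples (250, 50, 10, 2 μM). Supernatant was mixed 1:1 with Griess reagent (0.1% naphthalene diamine dihydrochloride, 1% sulfanilamide, 2.5% H3PO4) for 10 min at room temperature. Absorbance at 540 nm was converted against a sodium nitrite standard curve. Mean ± SD of triplicates.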

The target of test [4] is T1, Prostaglandin G/H synthase 2 (Mus musculus) (UniProt Q05769).
T1 sequence (whole entry): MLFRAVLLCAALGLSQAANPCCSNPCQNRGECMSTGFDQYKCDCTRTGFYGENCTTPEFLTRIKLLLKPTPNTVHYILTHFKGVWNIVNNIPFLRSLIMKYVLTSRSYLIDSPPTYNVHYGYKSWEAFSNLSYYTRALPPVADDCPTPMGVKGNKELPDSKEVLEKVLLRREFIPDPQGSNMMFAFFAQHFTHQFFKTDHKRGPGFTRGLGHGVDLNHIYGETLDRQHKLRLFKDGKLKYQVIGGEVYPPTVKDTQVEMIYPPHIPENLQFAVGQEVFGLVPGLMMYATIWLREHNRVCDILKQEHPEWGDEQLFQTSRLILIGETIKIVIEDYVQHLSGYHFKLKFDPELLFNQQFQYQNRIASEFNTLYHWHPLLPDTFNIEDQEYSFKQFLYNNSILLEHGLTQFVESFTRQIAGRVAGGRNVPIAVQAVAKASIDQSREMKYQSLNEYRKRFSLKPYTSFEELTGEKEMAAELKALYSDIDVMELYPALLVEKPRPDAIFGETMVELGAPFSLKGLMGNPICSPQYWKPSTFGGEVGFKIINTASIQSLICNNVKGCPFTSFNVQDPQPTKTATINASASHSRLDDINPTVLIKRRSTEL
Description: Inhibition of COX2-mediated PGE2 production in LPS-stimulated mouse RAW264.7 cells at 25 to 50 uM by ELISA.

For test [5], the system named is RAW264.7. Description: Inhibition of LPS-induced iNOS mRNA expression in mouse RAW264.7 cells at 12.5 to 50 uM by […]. Format: functional, cell-based. The procedure, abridged:
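Total RNA from LPS (1 μg/mL)-stimulated cells was isolated by Tri-Reagent. RNA (1 μg) was primed with oligo(dT)18 (70 °C, 5 min) and reverse-transcribed with M-MuLV and 0.5 μM dNTP (25 °C 5 min, 37 °C 60 min), then inactivated at 70 °C for 15 min.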

Test [6] relates to RAW264.7. Description: Cytotoxicity against mouse RAW264.7 cells after 24 hrs by WST-1 assay. Format: cell-based. Particulars: RAW264.7, 24 h. The procedure, abridged: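 Cells were exposed 24 h to LPS (1 μg/mL) alone or with samples (250, 50, 10, 2 μM). WST-1 reagent was then added for 2 h, and formazan was read at 450 nm. Mean ± SD of triplicate experiments.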

Activity calls are given as the source filed them. No cut-off for these calls is given here.

As to `N=C(N)NCCC[C@@H](NC(=O)c1ccc(OC(=O)c2c[nH]c3ccccc23)cc1)C(=O)O`, the outcome with Klebsiella aerogenes, in the test on Enterobacter cloacae, in the test on Salmonella typhimurium, in the test with Escherichia coli and with Staphylococcus aureus was inactive.

For `N=C(N)NCCC[C@@H](NC(=O)c1ccc(OC(=O)c2ccc(O)cc2)cc1)C(=O)O` [HERDMANINE C], in the test on RAW264.7 [1], the result was Active. In addition, the result with Klebsiella aerogenes, in the test with Enterobacter cloacae, in the test with Salmonella typhimurium, in the test with Escherichia coli and in the test on Staphylococcus aureus was inactive. For the same molecule, the inhibition result (in the test on RAW264.7 [2]; in [4]; in the test on RAW264.7 [5]) was “Active” each time. Moreover, the IC50 with RAW264.7 [3] turned out to be 96 µM.

Turning to `N[C@@H](Cc1ccc(OC(=O)c2c[nH]c3cc(Br)c(O)cc23)cc1)C(=O)O` [HERDMANINE D], the IC50 in the test on RAW264.7 [6] is 170 µM; in the test with RAW264.7 [3] it was 9 µM. Besides, the result with RAW264.7 [1] was Active. The result in the test on Klebsiella aerogenes, with Enterobacter cloacae, in the test with Salmonella typhimurium, with Escherichia coli and in the test with Staphylococcus aureus was inactive. Further, the inhibition entry (with RAW264.7 [2]; in test [4]; with RAW264.7 [5]) was “Active” each time.
